Experimental data reported in ChEMBL document CHEMBL5032509, “Design of a Stable Cyclic Peptide Analgesic Derived from Sunflower Seeds that Targets the κ-Opioid Receptor for the Treatment of Chronic Abdominal Pain” (J Med Chem, 2021).
The source made the active and inactive calls. No cut-off for these calls is given here. Bridge positions count the residues as written; N and C are the ends. Square brackets hold non-standard residues; d marks the D form. Peptide text beside a SMILES is read from it. dNle = CCCC[C@@H](N)C(=O)O

Tests used:
[1] = biological target: Kappa-type opioid receptor (Mus musculus) (UniProt P33534); assay: Agonist activity at mouse KOR expressed in HEK293 cell assessed as maximal inhibition of cAMP concentration incubated for 1 hrs by time-resolved fluorescence resonance energy transfer assay relative to control; format: functional, cell-based; conditions: filed as agonist
Sequence of Kappa-type opioid receptor (Mus musculus) (P33534 whole entry): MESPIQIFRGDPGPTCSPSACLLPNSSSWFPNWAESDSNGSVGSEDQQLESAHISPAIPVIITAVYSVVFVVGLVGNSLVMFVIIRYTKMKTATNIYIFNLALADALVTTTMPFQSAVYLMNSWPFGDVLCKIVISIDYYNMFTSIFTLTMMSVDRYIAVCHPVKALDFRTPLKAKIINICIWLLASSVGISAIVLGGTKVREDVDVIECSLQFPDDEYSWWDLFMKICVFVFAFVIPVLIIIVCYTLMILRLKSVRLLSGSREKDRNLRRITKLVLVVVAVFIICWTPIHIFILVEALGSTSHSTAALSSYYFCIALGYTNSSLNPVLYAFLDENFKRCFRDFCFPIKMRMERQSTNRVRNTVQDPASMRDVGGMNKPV
Outline: (§1)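 HEK293 cells stably expressing mouse KOR, 2000 cells/well, exposed to log-spaced peptide concentrations with forskolin (10 µM final) for 30 min at 37 °C. Eu-cryptate cAMP and d2-labelled anti-cAMP antibody then added for 1 h at room temperature. HTRF read as the 665/620 nm ratio, in triplicate. Three-parameter fit with bottom fixed at zero and slope one gives EC50 and Emax. Normalised to the highest dyn A 1–13 concentration (100%).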

[2] = Stability of the compound in simulated gastric fluid at pH 1.2 assessed as drug degradation by UPLC-UV analysis; format: ADME
Outline: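 Peptide stock (2 mM in water) diluted 5:95 into USP simulated gastric fluid, pepsin added after adjusting to pH 1.2, incubated at 37 °C. Aliquots taken at 0, 15, 30 min and 1, 3, 6 h, quenched in ice-cold methanol. Data fitted to exponential decay for half-life.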

[3] = biological target: T1, Kappa-type opioid receptor (Mus musculus, UniProt P33534); assay: Displacement of [3H]-diprenorphine from mouse KOR expressed in HEK293 cell membranes by radioligand binding assay relative to control; set-up: species or system Cell membrane
T1 sequence (P33534 whole entry): as above
Outline: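 Membranes from HEK293 cells stably expressing mouse KOR (7 µg/assay). Filtered onto PEI-soaked GF/C filters. Specific binding = total minus nonspecific, normalized to binding without peptide. […]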

[4] = biological target: T1, Kappa-type opioid receptor; assay: Agonist activity at mouse KOR expressed in HEK293 cell assessed as inhibition of cAMP concentration incubated for 1 hrs by time-resolved fluorescence resonance energy transfer assay; format: functional, cell-based
Outline: as §1, with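 “temperature.” for “temperature. HTRF read as the 665/620 nm ratio, in triplicate.”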

Mus musculus [5] = organism: Mus musculus; assay: Analgesic activity in chronic visceral hypersensitivity-induced chronic abdominal pain mouse model assessed as reduction in colonic nociceptor mechano-sensitivity at 0.1 uM measured at 5 mins by Von Frey filament assay; format: functional
Outline: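 Ex vivo colon with attached splanchnic nerves from male C57BL/6J mice, 28 days after DNBS-induced colitis. Colon superfused with carbogen-gassed modified Krebs at 34 °C. Single-unit extracellular recordings of nociceptor firing to 2 g von Frey filament stimulation, repeated after 5 min drug application via a metal ring over the receptive field.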

[6] = biological target: Kappa-type opioid receptor (Mus musculus) (UniProt P33534); assay: Displacement of [3H]-diprenorphine from mouse KOR expressed in HEK293 cell membranes at 10 uM by two-point binding assay; conditions: Cell membrane, filed as agonist
Outline: (§2)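 Two-point competition at 10 µM and 100 nM peptide. Membranes (7 µg) from HEK293 cells stably expressing mouse KOR incubated with [3H]-diprenorphine (1 nM final) for 1 h at 37 °C in 50 mM Tris–HCl pH 7.4, 10 mM MgCl2, 0.1% BSA. Stopped by filtration onto PEI-soaked GF/C filters. Nonspecific binding subtracted; normalised to specific binding without peptide; mean ± SD.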

[7] = biological target: Kappa-type opioid receptor (Mus musculus) (UniProt P33534); assay: Displacement of [3H]-diprenorphine from mouse KOR expressed in HEK293 cell membranes at 100 nM by two-point binding assay; conditions: Cell membrane, filed as agonist; outline: as §2
Mu-type opioid receptor = Mu-type opioid receptor (Mus musculus, UniProt P42866); assay: Displacement of [3H]-diprenorphine from mouse MOR expressed in HEK293 cell membranes by radioligand binding assay relative to control; set-up: species or system Cell membrane
Sequence of Mu-type opioid receptor (P42866 whole entry): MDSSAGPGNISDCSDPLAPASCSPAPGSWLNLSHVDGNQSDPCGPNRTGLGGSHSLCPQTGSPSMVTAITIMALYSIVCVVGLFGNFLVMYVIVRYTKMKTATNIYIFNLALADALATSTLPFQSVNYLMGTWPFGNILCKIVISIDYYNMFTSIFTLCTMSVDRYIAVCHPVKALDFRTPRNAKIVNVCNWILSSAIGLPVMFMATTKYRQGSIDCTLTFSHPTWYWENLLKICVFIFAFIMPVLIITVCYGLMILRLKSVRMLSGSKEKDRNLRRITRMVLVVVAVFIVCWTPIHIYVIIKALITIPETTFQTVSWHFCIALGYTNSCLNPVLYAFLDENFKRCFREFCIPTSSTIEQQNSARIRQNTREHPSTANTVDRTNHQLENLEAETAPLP
Outline: (§3)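 Membranes from HEK293 cells stably expressing mouse DOR (20 µg/assay) or MOR (50 µg/assay). Incubated with 1 nM final [3H]-diprenorphine in 50 mM Tris–HCl pH 7.4, 10 mM MgCl2, 0.1% BSA for 1 h at 37 °C, in duplicate. Stopped by filtration onto PEI-soaked GF/C filters. Specific binding = total minus nonspecific, normalized to specific binding without peptide; n = 2.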

[8] = biological target: Delta-type opioid receptor (Mus musculus, UniProt P32300); assay: Displacement of [3H]-diprenorphine from mouse DOR expressed in HEK293 cell membranes by radioligand binding assay relative to control; set-up: species or system Cell membrane; outline: as §3
Sequence of Delta-type opioid receptor (P32300 whole entry): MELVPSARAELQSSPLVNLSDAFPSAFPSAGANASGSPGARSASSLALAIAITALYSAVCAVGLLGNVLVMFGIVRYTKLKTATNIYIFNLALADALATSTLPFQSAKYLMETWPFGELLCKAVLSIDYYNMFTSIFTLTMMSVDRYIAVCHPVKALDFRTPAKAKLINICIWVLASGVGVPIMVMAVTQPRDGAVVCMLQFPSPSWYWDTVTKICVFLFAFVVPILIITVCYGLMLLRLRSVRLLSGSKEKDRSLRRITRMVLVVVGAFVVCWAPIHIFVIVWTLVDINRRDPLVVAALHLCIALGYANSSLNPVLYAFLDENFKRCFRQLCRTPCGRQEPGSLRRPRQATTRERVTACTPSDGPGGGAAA

[9] = biological target: T1, Kappa-type opioid receptor; assay: Agonist activity at EGFP-tagged mouse KOR expressed in HEK293 cells co-expressing beta-arrestin2 nano-luciferase assessed as beta-arrestin2 recruitment for 5 mins by BRET assay; format: functional, cell-based
Outline: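 HEK293 cells co-transfected with human β-arrestin-2 nano-luciferase and mouse KOR-EGFP plasmids (1:10). After ≥16 h they were plated in phenol red-free DMEM with 10% FBS and left to adhere overnight, then serum-starved 1 h at 37 °C. Furimazine (1:50) added for 5 min at 37 °C, with a 5 min baseline. Peptide added for 5 min at 37 °C in triplicate. Luminescence read at 460 nm and EGFP fluorescence at 510 nm.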

Mus musculus [10] = assay: Effect on healthy mouse assessed as visceromotor response measured at different colorectal distention pressure at 10 uM intra-colonic administration as enema by electromyography; format: ADME, organism-based; conditions: in vivo, other
Outline: (§4)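 Healthy or CVH (DNBS 6 mg in 30% ethanol enema, 28 d recovery) female mice. Under brief isoflurane, 100 µL enema of saline vehicle or peptide (10 µM). EMG from abdominal muscle electrodes during balloon CRD at 20, 40, 50, 60 and 80 mmHg (20 s each), run 10–30 min after dosing. Rectified, integrated AUC; mean ± SEM.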

Mus musculus [11] = assay: Reduction in visceromotor response in chronic visceral hypersensitivity-induced chronic abdominal pain mouse model measured at different colorectal distention pressure at 10 uM intra-colonic administration as enema by electromyography; format: functional, organism-based; outline: as §4
Mus musculus [12] = organism: Mus musculus; assay: Analgesic activity in chronic visceral hypersensitivity-induced chronic abdominal pain mouse model assessed as reduction in mechanical stimulation induced action potential firing of colonic nociception at 1 uM measured at 5 mins […]; format: functional
Outline: (§5)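 Ex vivo colon with attached splanchnic nerve from DNBS-induced CVH mice. Colon superfused with carbogen-gassed modified Krebs at 34 °C. Single-unit extracellular recording of nociceptor firing to 2 g von Frey probing, repeated after 5 min ring application of peptide (1 µM), with or without 5 min nor-BNI pre-incubation. Paired t-test.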

Mus musculus [13] = organism: Mus musculus; assay: Analgesic activity in chronic visceral hypersensitivity-induced chronic abdominal pain mouse model assessed as reduction in colonic nociceptor mechano-sensitivity at 1 uM in presence of 0.1 uM nor-BNI measured at 5 mins […]; format: functional; outline: as §5
[14] = Toxicity in mouse assessed as motor coordination by measuring latency to fall in mouse at 5 mg/kg, ip measured at 45 mins by rotarod test; format: organism-based; conditions: in vivo, 0.75 h
Outline: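 Male C57BL/6N mice (8 weeks) given 5 mg/kg i.p. in saline (10 µL/g); vehicle 0.9% NaCl. After habituation, drum accelerated from 4 to 40 rpm. Three trials 15 min apart, starting 45 min post-injection; latency to fall averaged. Mean ± SEM, one-way ANOVA with Fisher's LSD, N = 8–12/group.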

[15] = Toxicity in mouse assessed as […] by measuring vocalization in mouse at 5 mg/kg, ip measured at 60 mins by […]; format: organism-based; conditions: in vivo, 1 h
[16] = Toxicity in mouse assessed as […] by measuring flinch response in mouse at 5 mg/kg, ip measured at 60 mins by […]; format: organism-based; conditions: in vivo, 1 h
Outline: (§6)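 Male C57BL/6N mice given 5 mg/kg i.p. in saline (vehicle 0.9% NaCl). Jump-flinch test 60 min post-injection: 1 min exploration, then 1 s foot shocks every 30 s at six intensities. Intensity at first flinch, vocalization and jump recorded. Mean ± SEM, one-way ANOVA with Fisher's LSD, N = 8–12/group.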

[17] = Toxicity in mouse assessed as […] by measuring jump response in mouse at 5 mg/kg, ip measured at 60 mins by […]; format: organism-based; conditions: in vivo, 1 h; outline: as §6

CC[C@H](C)[C@H](NC(=O)[C@H](CCCN=C(N)N)NC(=O)[C@H](CCCN=C(N)N)NC(=O)[C@H](CC(C)C)NC(=O)[C@H](Cc1ccccc1)NC(=O)CNC(=O)CNC(=O)[C@@H](N)Cc1ccc(O)cc1)C(=O)N[C@@H](CCCN=C(N)N)C(=O)N1CCC[C@H]1C(=O)N[C@@H](CCCCN)C(=O)N[C@@H](CC(C)C)C(=O)N[C@@H](CCCCN)C(N)=O
Emax [1]: 100%
half-life [2]: < 15 min

CC[C@H](C)[C@@H]1NC(=O)[C@@H]2CCCN2C(=O)[C@@H]2CCCN2C(=O)[C@H]([C@@H](C)CC)NC(=O)[C@H](CO)NC(=O)[C@H](CCCCN)NC(=O)[C@H]([C@@H](C)O)NC(=O)[C@@H]2CSSC[C@H](NC1=O)C(=O)N[C@@H](Cc1ccccc1)C(=O)N1CCC[C@H]1C(=O)N[C@@H](CC(=O)O)C(=O)NCC(=O)N[C@@H](CCCNC(=N)N)C(=O)N2
Ki [3]: > 30 µM

CC[C@H](C)[C@@H]1NC(=O)[C@H](CCCNC(=N)N)NC(=O)[C@H](CCCNC(=N)N)NC(=O)[C@H](CC(C)C)NC(=O)[C@H](Cc2ccccc2)NC(=O)CNC(=O)CNC(=O)[C@H](Cc2ccc(O)cc2)NC(=O)[C@@H]2CSSC[C@H](NC1=O)C(=O)N[C@@H](Cc1ccccc1)C(=O)N1CCC[C@H]1C(=O)N[C@@H](CC(=O)O)C(=O)NCC(=O)N[C@@H](CCCNC(=N)N)C(=O)N2
Ki ([3]; hek293): 3.2 µM
EC50 ([4]; hek293): 1.4 µM

Oc1ccc2c3c1O[C@H]1c4[nH]c5c(c4C[C@@]4(O)[C@@H](C2)N(CC2CC2)CC[C@]314)C[C@@]1(O)[C@H]2Cc3ccc(O)c4c3[C@@]1(CCN2CC1CC1)[C@H]5O4
Activity (Mus musculus [5]): inactive

CC[C@H](C)[C@@H]1NC(=O)[C@@H]2CCCN2C(=O)[C@@H]2CCCN2C(=O)[C@H]([C@@H](C)CC)NC(=O)[C@H](CO)NC(=O)[C@H](C)NC(=O)[C@H]([C@@H](C)O)NC(=O)[C@@H]2CSSC[C@H](NC1=O)C(=O)N[C@@H](Cc1ccc(O)cc1)C(=O)NCC(=O)NCC(=O)N[C@@H](Cc1ccccc1)C(=O)N[C@@H](CCCNC(=N)N)C(=O)N2 (cyclo(ASIPPICYGGFRCT); disulfide 7-13)
Ki ([3]; hek293): > 10 µM

CC[C@H](C)[C@@H]1NC(=O)[C@@H]2CCCN2C(=O)[C@@H]2CCCN2C(=O)[C@H]([C@@H](C)CC)NC(=O)[C@H](CO)NC(=O)[C@H](C)NC(=O)[C@H]([C@@H](C)O)NC(=O)[C@@H]2CSSC[C@H](NC1=O)C(=O)N[C@H](Cc1ccccc1)C(=O)N[C@H](Cc1ccccc1)C(=O)N[C@H](CC(C)C)C(=O)N[C@H](CCCCN)C(=O)N[C@@H](CCCNC(=N)N)C(=O)N2 (cyclo(ASIPPIC[dF][dF][dL][dK]RCT); disulfide 7-13)
Ki ([3]; hek293): > 10 µM

CCCC[C@H]1NC(=O)[C@@H](Cc2ccccc2)NC(=O)[C@@H](Cc2ccccc2)NC(=O)[C@@H]2CSSC[C@H](NC(=O)[C@H](CCCNC(=N)N)NC(=O)[C@@H](CCCNC(=N)N)NC1=O)C(=O)N[C@@H]([C@@H](C)O)C(=O)N[C@@H](C)C(=O)N[C@@H](CO)C(=O)N[C@@H]([C@@H](C)CC)C(=O)N1CCC[C@H]1C(=O)N1CCC[C@H]1C(=O)N[C@@H]([C@@H](C)CC)C(=O)N2 (cyclo(ASIPPIC[dF][dF][dNle][dR]RCT); disulfide 7-13)
Ki ([3]; hek293): > 10 µM

CC[C@H](C)[C@@H]1NC(=O)[C@@H]2CCCN2C(=O)[C@H](Cc2ccccc2)NC(=O)CNC(=O)CNC(=O)[C@H](Cc2ccc(O)cc2)NC(=O)[C@H]([C@@H](C)O)NC(=O)[C@@H]2CSSC[C@H](NC1=O)C(=O)N[C@@H](Cc1ccccc1)C(=O)N1CCC[C@H]1C(=O)N[C@@H](CC(=O)O)C(=O)NCC(=O)N[C@@H](CCCNC(=N)N)C(=O)N2 (cyclo(CFPDGRCTYGGFPI); disulfide 1-7)
Ki ([3]; hek293): > 10 µM

CC[C@H](C)[C@@H]1NC(=O)[C@@H]2CSSC[C@H](NC(=O)[C@H](CCCCN)NC(=O)[C@H](CC(C)C)NC(=O)[C@H](CCCCN)NC(=O)[C@@H]3CCCN3C(=O)[C@H](CCCNC(=N)N)NC1=O)C(=O)N[C@@H](Cc1ccc(O)cc1)C(=O)NCC(=O)NCC(=O)N[C@@H](Cc1ccccc1)C(=O)N[C@@H](CC(C)C)C(=O)N[C@@H](CCCNC(=N)N)C(=O)N[C@@H](CCCNC(=N)N)C(=O)N2 (cyclo(CIRPKLKCYGGFLRR); disulfide 1-8)
Ki [3]: 0.021 µM
Activity [6]: Active
EC50 [4]: 0.045 µM
Activity [7]: Active
Ki (Mu-type opioid receptor): > 10 µM
Ki [8]: > 10 µM
EC50 [9]: 1.4 µM
Activity (Mus musculus [10]): Non-Toxic
Activity (Mus musculus [11]): Active
Activity (Mus musculus [12]): Active
Activity (Mus musculus [13]): Active
Activity [14]: Non-Toxic
Activity [15]: Non-Toxic
Activity [16]: Non-Toxic
Activity [17]: Non-Toxic
